# Results of several laboratories.
# Target: Mitogen-activated protein kinase kinase kinase 3 (MAP3K3, Homo sapiens, UniProt Q99759)
# One construct used (Q99759 1-626): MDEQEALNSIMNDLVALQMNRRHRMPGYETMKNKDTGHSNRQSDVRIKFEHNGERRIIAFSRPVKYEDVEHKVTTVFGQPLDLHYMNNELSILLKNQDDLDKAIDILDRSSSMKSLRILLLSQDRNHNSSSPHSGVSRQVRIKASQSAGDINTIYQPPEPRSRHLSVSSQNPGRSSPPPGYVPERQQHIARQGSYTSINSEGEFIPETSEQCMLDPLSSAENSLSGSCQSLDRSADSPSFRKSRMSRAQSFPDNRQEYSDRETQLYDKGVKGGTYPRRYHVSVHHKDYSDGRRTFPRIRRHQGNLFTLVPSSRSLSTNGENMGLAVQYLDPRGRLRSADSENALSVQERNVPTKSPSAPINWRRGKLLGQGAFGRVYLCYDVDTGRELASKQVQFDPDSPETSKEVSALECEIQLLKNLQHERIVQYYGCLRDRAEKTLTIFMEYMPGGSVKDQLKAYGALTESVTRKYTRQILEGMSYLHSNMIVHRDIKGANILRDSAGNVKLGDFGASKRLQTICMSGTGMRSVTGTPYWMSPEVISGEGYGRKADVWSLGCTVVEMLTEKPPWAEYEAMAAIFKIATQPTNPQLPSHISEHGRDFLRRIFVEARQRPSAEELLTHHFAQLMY
Compound,assay,setting,quantity,result
O=C(NS(=O)(=O)c1ccc(NCC2CCOCC2)c([N+](=O)[O-])c1)c1ccc(N2CCN(Cc3ccc(C(F)(F)F)cc3-c3ccc(Cl)cc3)CC2)cc1Oc1cnc2[nH]ccc2c1,"cell-free assay, competition with immobilised ligand",1 µM,remaining binding,82%
O=C1Nc2ccc(Cl)cc2C1=Cc1cc(Cl)c(O)c(Cl)c1,cell-free assay,0.5 µM,remaining signal,101%
O=C(NCc1ncc(C(F)(F)F)cc1Cl)c1ccc2c(c1)C1(CCS(=O)(=O)CC1)[C@H](C1CC1)N2S(=O)(=O)c1ccc(F)cc1,"cell-free assay, competition with immobilised ligand",1 µM,remaining binding,74%
CC(C)(C)c1nc2c(s1)c1nc(N)ncc1c1ccc(NS(=O)(=O)c3c(F)cccc3F)c(F)c12,"enzyme activity, inhibitor, radiometric",1 µM,remaining activity,117%
Cc1ccc(C(=O)Nc2ccc(CN3CCN(C)CC3)c(C(F)(F)F)c2)cc1C#Cc1cnc2cccnn12,"enzyme activity, inhibitor",23.5 nM,remaining activity,34%
COc1cc(Cl)c(C(=O)N[C@@H](CN[C@H]2CC[C@@H](N)CC2)Cc2ccc(C#N)cc2)cc1-c1ccc(CN[C@H](C)c2ccc(C)cc2)o1,"enzyme activity, inhibitor",1 µM,remaining activity,95%
Cc1ccc(NC(=O)c2ccc(CN3CCN(C)CC3)cc2)cc1Nc1nc(-c2cccnc2)cs1,cell-free assay,0.5 µM,remaining signal,108%
CCS(=O)(=O)c1cc2cc(C[C@@](O)(CC(C)(C)c3ccc(F)cc3C(N)=O)C(F)(F)F)[nH]c2cn1,"cell-free assay, competition with immobilised ligand",1 µM,remaining binding,90%
O=C(Nc1cnn(-c2csc(C(=O)NC3COC3)c2)c1)Nc1ccccc1Cl,"enzyme activity, inhibitor",5 µM,remaining activity,113%
Nc1ncnc2occ(-c3ccc(NC(=O)Nc4cc(C(F)(F)F)ccc4F)cc3)c12,"cell-free assay, inhibitor",20 µM,remaining signal,4.3%
COc1ccc(F)cc1C(=O)NCc1ccc(-c2nn([C@@H](C)C(F)(F)F)c(N)c2C(N)=O)cc1,"target engagement in cells, inhibitor, chemoproteomics",10 nM,inhibition,4.7%
c1cnn2ncc(-c3ccnc(N4CCC45COC5)n3)c2c1,binding,1 µM,remaining binding,40%
C[C@@H]1CN(c2cc(-c3n[nH]c4ccc(OC5(C)CC5)cc34)ncn2)C[C@H](C)O1,"cell-free assay, competition with immobilised ligand",0.1 µM,remaining binding,64%
O=C1NC(=O)c2cc(Nc3ccc(F)cc3)c(Nc3ccc(F)cc3)cc21,cell-free assay,0.5 µM,remaining signal,102%
CS(=O)(=O)c1cc(C2(NC(=O)c3cncc4c3cnn4-c3ccc(F)cc3)CC2)ccn1,"cell-free assay, competition with immobilised ligand",1 µM,remaining binding,92%
N#CCCc1ccc2c(c1)-c1[nH]c3ccc([N+](=O)[O-])cc3c1CC(=O)N2,cell-free assay,0.5 µM,remaining signal,83.3%
